The values below come from ChEMBL document CHEMBL1938261, “Discovery of novel α7 nicotinic acetylcholine receptor ligands via pharmacophoric and docking studies of benzylidene anabaseine analogs” (Bioorg Med Chem Lett, 2012).

SMILES strings stand for the structures.

Test [1] can be described thus: Displacement of [3H]methyllycaconitine from rat alpha7 nAchR in rat hippocampal membrane. It counts as cell membranes, Hippocampus. Put shortly: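 α7 sites on rat hippocampal membranes, labelled with [3H]-methyllycaconitine. Inhibition of binding measured over a seven-point dose-response curve, with replicates averaged at each point. IC50 taken by least-squares non-linear regression against log concentration. Ki given ± standard error, with replicate number per value.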
A general note: Displacement assays read how much labelled ligand stays bound in the presence of the test substance.

Test [2] deals with T1, Neuronal acetylcholine receptor; alpha4/beta2 (Homo sapiens, UniProt P17787+P43681). As to the kind of experiment: Displacement of [3H]epibatidine from human alpha4beta2 nAchR expressed in SH-EP1 cells at 5 uM. Type of test: cell-based. The gist of the method: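 Percent inhibition of control [3H]-epibatidine binding to human α4β2 expressed in SH-EP1 cells, with test compound at 5 μM. Reported ± standard error, with replicate number per value.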

Test [3] addresses Neuronal acetylcholine receptor; alpha3/beta4 (Homo sapiens) (UniProt P30926+P32297). Nature of the test: Displacement of [3H]epibatidine from human alpha3beta4 nAchR expressed in SH-SY5Y cells at 5 uM. Type of test: cell-based. Put shortly: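 Radioligand displacement using [3H]-epibatidine on SH-SY5Y cell membranes (ganglion-type nicotinic receptors). Compounds tested at 5 μM; percent inhibition of control radioligand binding reported, with the number of replicates given for each result.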

The nature of test [4]: (§1) Partial agonist activity at rat alpha7 nAchR by patch clamp assay. It counts as functional. For orientation: Patch clamp records ionic current or voltage across a cell membrane.
The species entered for test [5] is Rattus norvegicus. The test is described as §1. It counts as functional.
Test [6] has as its target T1, Neuronal acetylcholine receptor; alpha4/beta2. As to the kind of experiment: Displacement of [3H]epibatidine from human alpha4beta2 nAchR expressed in SH-EP1 cells. Type of test: cell-based. Put shortly: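 Human α4β2 heterologously expressed in SH-EP1 cells, labelled with [3H]-epibatidine. Inhibition of binding measured over a seven-point dose-response curve, with replicates averaged at each point. IC50 taken by least-squares non-linear regression against log concentration. Ki reported ± standard error, with replicate number per value.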

T1 sequence (P17787 whole entry): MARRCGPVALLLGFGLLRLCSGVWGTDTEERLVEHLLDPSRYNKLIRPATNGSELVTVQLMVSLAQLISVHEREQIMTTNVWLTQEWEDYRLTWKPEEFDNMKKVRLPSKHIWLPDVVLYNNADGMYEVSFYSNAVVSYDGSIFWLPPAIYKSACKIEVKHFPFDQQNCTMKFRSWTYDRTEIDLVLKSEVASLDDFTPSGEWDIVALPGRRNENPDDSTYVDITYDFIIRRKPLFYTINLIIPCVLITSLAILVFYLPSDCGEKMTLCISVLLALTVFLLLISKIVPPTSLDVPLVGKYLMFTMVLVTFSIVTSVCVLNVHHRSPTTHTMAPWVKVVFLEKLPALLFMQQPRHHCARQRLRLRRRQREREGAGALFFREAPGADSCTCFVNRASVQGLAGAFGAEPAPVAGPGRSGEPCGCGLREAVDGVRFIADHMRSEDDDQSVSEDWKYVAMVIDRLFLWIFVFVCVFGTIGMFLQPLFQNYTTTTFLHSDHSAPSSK
T1 sequence (P43681 whole entry): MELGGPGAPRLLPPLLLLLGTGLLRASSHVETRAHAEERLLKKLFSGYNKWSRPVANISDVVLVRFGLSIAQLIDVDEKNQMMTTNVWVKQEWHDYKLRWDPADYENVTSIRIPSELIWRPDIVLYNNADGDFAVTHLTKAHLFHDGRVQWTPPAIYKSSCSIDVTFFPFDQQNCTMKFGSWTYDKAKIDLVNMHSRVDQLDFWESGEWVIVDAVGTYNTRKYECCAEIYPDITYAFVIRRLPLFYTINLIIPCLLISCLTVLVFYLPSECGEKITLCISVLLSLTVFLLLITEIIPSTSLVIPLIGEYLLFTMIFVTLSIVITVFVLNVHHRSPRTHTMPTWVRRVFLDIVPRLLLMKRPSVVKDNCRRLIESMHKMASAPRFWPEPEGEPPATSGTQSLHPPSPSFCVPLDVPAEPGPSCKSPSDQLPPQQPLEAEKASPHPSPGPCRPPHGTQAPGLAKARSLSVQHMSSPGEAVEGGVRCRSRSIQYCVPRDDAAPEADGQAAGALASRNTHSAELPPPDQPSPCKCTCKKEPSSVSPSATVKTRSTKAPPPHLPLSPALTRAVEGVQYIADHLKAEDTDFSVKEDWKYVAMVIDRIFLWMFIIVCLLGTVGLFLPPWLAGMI

Usually Ki stands for the equilibrium dissociation constant of an inhibitor or competing ligand from its target. A high value points to a looser hold on the target. In general, inhibition refers to how much of the control response was suppressed. A higher inhibition goes with a strong effect. With `O=C1CC(c2cccs2)=NCC2(CN3CCC2CC3)N1` (stereo not given), affinity in test [1] was put at a Ki of 58 nM. Besides, the inhibition in test [2] came out at 20%. Consider `COc1cc(O)ccc1/C=C1\CCCN=C1c1cccnc1`, for which the inhibition in test [3] amounted to 75%; in test [2], 97%. Take `Nc1c(C2=NC3(CN2)CN2CCC3CC2)oc2ccccc12` (stereo not given): the Ki in test [1] was found to be 120 nM. Also, the inhibition in test [2] stood at 9%. In the case of `O=C1CC(c2ccco2)=NCC2(CN3CCC2CC3)N1` (stereo not given), the affinity in test [1], expressed as Ki, was 150 nM. In test [2], this compound returned an inhibition of 14%. `c1ccc2oc(C3=NC4(CN3)CN3CCC4CC3)cc2c1` (stereo not given) came in with an inhibition in test [2] of 4%.

The EC50 is the concentration giving half of the maximal effect. Low readings indicate higher potency in that assay, high ones lower potency in that assay. What is called Emax is the maximal effect, on the per cent scale that the assay sets. Compound `Oc1c(C2=NC3(CN2)CN2CCC3CC2)oc2ccccc12` (stereo not given) displayed a Ki in test [1] of 7 nM. The compound also registered an inhibition in test [2] of 32%. In test [4], the EC50 came to 600 nM. The same compound displayed an Emax in test [5] of 53%. As for `C1=NCC2(CN3CCC2CC3)NC=C1c1ccccc1` (stereo not given), the inhibition in test [2] stood at 6%. With `COc1ccc(/C=C2\CCCN=C2c2cccnc2)c(OC)c1` [GTS-21], the figures for the inhibition constant Ki in test [6] and in test [1] were 51 nM and 1300 nM, respectively.

Consider `Oc1ccccc1C1=NC2(CN1)CN1CCC2CC1` (stereo not given), for which the inhibitory constant (Ki) in test [1] was 290 nM. In test [2], this compound had an inhibition of 4%. On the same counts, the results for `O=C1CC(c2ccc(Br)s2)=NCC2(CN3CCC2CC3)N1` (stereo not given) are 77 nM and 62%. In the same order, the values of `COc1ccccc1C1=NCC2(CN3CCC2CC3)NC(=O)C1` (stereo not given) are 110 nM and 7%. Consider `O=C1NCC2(CN3CCC2CC3)NC(=O)C1c1ccccc1` (stereo not given), for which the inhibition in test [2] was determined as 2%. In test [1], `COc1cccc(C2=NCC3(CN4CCC3CC4)NC(=O)C2)c1` (stereo not given) had a Ki of 87 nM. The inhibition in test [2] came to 12%.

Take `OC1=CC(c2ccccc2)=NCC2(CN3CCC2CC3)N1` (stereo not given): in test [1], the inhibition constant (Ki) came out at 140 nM. Besides, the inhibition in test [2] came out at 15%. With `c1ccc(C2=NC3(CN2)CN2CCC3CC2)cc1` (stereo not given), the inhibition in test [2] was found to be 11%. In test [1], `COc1ccc(C2=NCC3(CN4CCC3CC4)NC(=O)C2)cc1` (stereo not given) showed a Ki of 42 nM. Moreover, in test [2], the inhibition was found to be 42%.
